# In the library only some 2% were active in any assay of this set; here they are far more common.
# CHRM1 PAM: human M1 muscarinic receptor positive allosteric modulators, primary screen, CHO-K1 cells, Fluo-8 calcium fluorescence, 1536-well; Muscarinic acetylcholine receptor M1 (Homo sapiens), P11229; CHO-K1 hM1, ACh EC20; 0% = ACh EC20, 100% = maximal ACh; activation, % at 3 µM; 360,000 tested, 0.088% active; in the data active means activation above about 19%, passing the limit was not always enough
# Target sequence (P11229 whole entry, looked up): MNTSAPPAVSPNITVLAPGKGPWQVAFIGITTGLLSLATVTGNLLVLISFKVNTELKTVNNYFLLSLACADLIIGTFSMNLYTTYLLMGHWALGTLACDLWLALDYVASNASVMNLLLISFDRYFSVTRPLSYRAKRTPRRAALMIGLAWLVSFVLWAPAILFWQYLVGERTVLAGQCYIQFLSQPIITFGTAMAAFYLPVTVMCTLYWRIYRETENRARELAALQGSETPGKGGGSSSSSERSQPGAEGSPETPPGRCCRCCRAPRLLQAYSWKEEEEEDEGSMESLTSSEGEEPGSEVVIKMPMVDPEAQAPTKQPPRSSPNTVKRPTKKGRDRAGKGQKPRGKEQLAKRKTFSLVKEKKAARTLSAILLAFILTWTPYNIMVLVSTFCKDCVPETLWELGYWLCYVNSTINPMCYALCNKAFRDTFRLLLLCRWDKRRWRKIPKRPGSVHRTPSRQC
# CHRM5 agonist: human M5 muscarinic receptor agonists, primary screen, CHO-K1 cells, Fluo-8 calcium fluorescence; CHO-K1 hM5 cells; 0% DMSO wells, 100% maximal acetylcholine response; Muscarinic acetylcholine receptor M5 (Homo sapiens), P08912; 360,000 tested, 0.19% active; activation, % at 3 µM;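 active means activation above the run's mean over test compounds plus 3 SD, cut at about 23% in these data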;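 further: signal is peak over basal fluorescence ratio across the kinetic read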
# M1 antag: human M1 muscarinic receptor antagonists, primary screen, CHO-K1 cells, Fluo-8 calcium fluorescence, 1536-well. Muscarinic acetylcholine receptor M1 (Homo sapiens), P11229. CHO-K1 hM1, ACh EC80 antagonist. inhibition, % at 3 µM. 360,000 tested, 1.3% active. AID 588852, 2011;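 active means percent inhibition above its own plate's cutoff, namely the mean of that plate's compound wells plus 3 SD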;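 further: peak over basal fluorescence ratio during 140 s after agonist addition; 0% = ACh EC80 plus DMSO and 100% = DMSO alone without agonist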
# CHRM5 antagonist: human M5 muscarinic receptor antagonists, primary screen, CHO cells, Fluo-8 calcium fluorescence. Muscarinic acetylcholine receptor M5 (Homo sapiens), P08912. 360,000 tested, 0.59% active. inhibition, % at 3 µM. AID 624040, 2012. CHO-hM5 cells, ACh EC80;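 active means inhibition above a per-plate cutoff, the mean of that plate's test compounds plus 3 SD, cut at about 27% in these data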;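 further: 0% = acetylcholine EC80 with DMSO and 100% = DMSO without agonist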
# M1 ag: human M1 muscarinic receptor agonists, primary screen, Fluo-8 calcium fluorescence, CHO-K1 cells, HTS; activation, % at 3 µM; 360,000 tested, 0.33% active; CHO-K1 hM1, agonist mode; 0% DMSO, 100% acetylcholine EC100; AID 588814, 2011;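 active means activation above the run's mean compound activation plus 3 SD, cut at about 16% in these data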;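 further: peak over basal fluorescence ratio within a 140 s kinetic read after compound addition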
# M5 PAM: human M5 muscarinic receptor positive allosteric modulators, primary screen, CHO-K1 cells, Fluo-8 calcium fluorescence. activation, % at 3 µM. 360,000 tested, 0.3% active. Muscarinic acetylcholine receptor M5 (Homo sapiens), P08912. CHO-K1 hM5, ACh EC20 PAM; 0% = ACh EC20, 100% = ACh EC100. AID 624038, 2012;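 active means activation above the run cutoff, the mean activation of all test compounds plus 3 SD, cut at about 18% in these data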
#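 Replicates: One well per compound, no replicates | System: Human M5 receptor in CHO-K1 cells | Benchmarks: Low control EC20 acetylcholine (0%), high control EC100 acetylcholine (100%) | Probe or stimulus: Acetylcholine, EC20 level | Times: Fluo-8 loading 80 min at 37 °C plus 30 min room temperature | Signal: Intracellular calcium via Fluo-8 fluorescence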
# An asterisk follows results filed as active; / = no result given.
SMILES,CHRM1 PAM,CHRM5 agonist,M1 antag,CHRM5 antagonist,M1 ag,M5 PAM
O=C(CSc1nnc(NC(=O)c2c(F)cccc2F)s1)NC1CCCC1,-6.9,-3.5,7.9,17.7,-2.0,-7.9
O=C(NNc1ccccc1[N+](=O)[O-])Nc1ccccc1,4.6,2.8,2.1,-0.3,-2.5,1.3
O=C(NCCO[N+](=O)[O-])c1cccnc1,-26.6,-1.2,52.7,37.7*,-7.7,-18.6
COC(=O)C(CC(=O)c1ccc(Cl)cc1)c1ccc(C)cc1 (centres undefined),32.5*,-7.7,4.7,7.2,-4.9,-2.5
COc1ccccc1C(=O)Nc1ccc(N2CCCCC2)cc1,3.5,-4.0,-8.0,8.8,-4.6,0.0
O=C(NCc1ccccc1F)C1CC(=O)N(Cc2ccco2)C1 (centres undefined),4.4,0.8,-4.6,5.2,-2.5,-4.0
O=C(CN1CCN(S(=O)(=O)c2ccc(F)cc2)CC1)c1ccc(O)c(O)c1,7.9,1.8,-11.9,-1.0,-4.3,2.5
C=C1C(=O)c2sccc2C(c2ccc(OC)c(OC)c2)C1COC(C)=O (centres undefined),6.4,8.2,0.8,9.4,2.4,8.5
COc1ccc(CN2C(=O)CCC2(C)c2nnnn2-c2ccc3c(c2)OCCO3)cc1 (centres undefined),/,1.0,/,-0.1,/,-7.8
CC(C)CC(NC(=O)C1CCCN1C(=O)OC(C)(C)C)C(=O)NCC(N)=O (centres undefined),6.7,-0.3,-11.5,-9.9,-3.5,-2.0
Cc1nc2nc(C)c(CCC(=O)NC(C)c3ccc4c(c3)OCCO4)c(C)n2n1 (centres undefined),-10.1,-2.9,68.0*,24.3,-5.6,-3.8
O=C(NNC(=O)c1ccccc1F)c1cccc(S(=O)(=O)N2CCc3ccccc32)c1,-14.2,2.8,37.6*,26.3,0.2,-25.7
CCCCC(=O)NC(=S)NNC(=O)c1ccc(Cl)cc1Cl,-4.8,1.1,6.0,10.6,24.9*,4.7
CC(C)(C)c1cc(CCC(=O)NNC(=S)NC(=O)c2ccccc2)cc(C(C)(C)C)c1O,-29.0,14.1,48.5*,15.8,80.8*,-9.6
Cc1ccc(S(=O)(=O)N(C)C)cc1NC(=O)C(C)N(C)Cc1sccc1C (centres undefined),-9.3,-3.3,9.1,29.8*,-1.9,-11.3
Cc1ccccc1OCCCCc1c(C)n[nH]c1C,-12.7,2.3,28.9*,18.9,-1.7,-16.8
Cc1c(NC(=O)c2cccc(S(=O)(=O)N(C)c3ccccc3)c2)c(=O)n(-c2ccccc2)n1C,-19.6,-5.1,37.8*,6.9,-7.5,-8.5
O=C(Nc1ccc(N2CCCC2)cc1)c1cc(Cl)ccc1Cl,-25.7,1.8,36.0*,7.1,-9.1,-1.3
Cc1cccc(-c2ncc(CN3CCN(C4CCCC4)C(CCO)C3)cn2)c1 (centres undefined),-13.0,-8.4,8.4,-16.0,-14.4,6.1
O=P(CCN1CCCCC1)(c1ccccc1)c1ccccc1,-22.8,-6.2,71.4*,5.5,-6.1,-16.5
COCCN1CCC(CNCc2c(C(=O)N3CCCCC3)nc3c(C)cccn23)C1 (centres undefined),5.8,6.3,-5.7,-2.9,-3.8,23.0*
c1ccc2c(-c3ccc4nncn4c3)cncc2c1,5.6,1.1,-3.4,11.2,-0.2,-5.9
Cc1c(CC(=O)N[C@@H](C)C(=O)O)c(=O)oc2cc3occ(-c4ccccc4)c3cc12,-3.7,0.4,9.1,8.3,-6.5,-5.5
